In data set [1] the test system is NCI-H1703. Put plainly: Antiproliferative activity against human NCI-H1703 cells expressing FASN assessed as reduction in cell viability after 72 hrs by MTS assay. Type of data set: functional, cell-based. The settings on record: NCI-H1703, 72 h. An outline of the steps: (§1)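 ATCC-sourced cells. H1299, H1650, H1703 and PC-9 were grown in RPMI 1640 with 10% FBS. A549 was grown in high-glucose DMEM with 10% FBS and 1 mM pyruvate. SAEC was grown in BEGM. Cells were seeded at 3 × 10^3 per well (H1650 3.5 × 10^3) and left to attach overnight. Serial dilutions from DMSO stocks were added, 0.1% DMSO final, for 72 h at 37 °C, 5% CO2. Medium was replaced, MTS added, and A490 read after 2 h. IC50 was taken from % viability versus log concentration, 3 experiments.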
On the technique in general: Tetrazolium dyes change colour on reduction, which living cells bring about.

In data set [2] the target is Fatty acid synthase (Homo sapiens) (UniProt P49327). Put plainly: Inhibition of FASN in human NCI-H1703 cells expressing FASN assessed as disruption of AKT/FASN positive feedback loop by measuring decrease in FASN expression at 5 uM after 48 hrs by Western immunoblot based densitometric assay relative to control. Type of data set: cell-based. The method, boiled down: (§2)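 PC-9 or H1703 cells were seeded at 8 × 10^5 per 100 mm dish and treated for 48 h at 1 or 5 µM (or 5, 50 and 100 µM). RIPA lysates were BCA-quantified and run on 8% SDS-PAGE, then transferred to PVDF. Blots were probed for FASN, AKT, phospho-AKT S473 and GAPDH and detected by ECL. Bands were quantified by densitometry and normalised to vehicle control.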

In data set [3] the test system is NCI-H1703. The data set can be described thus: Antiproliferative activity against human NCI-H1703 cells expressing FASN assessed as cell viability at 1 uM after 72 hrs in presence of exogenous lipid concentrate by MTS assay. Type of data set: functional, cell-based. The method, boiled down:
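Cells were treated as in the MTS viability assay. After 6 h, chemically defined lipid concentrate was added to 2% v/v final. Incubation continued for a further 72 h, then viability was read by MTS at 490 nm. Cells were treated at 2 µM (PC-9) or 1 µM (H1703). Mean ± SD, n = 3, compared with compound alone.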

Data set [4] relates to PC-9. The data set can be described thus: Induction of apoptosis in human PC9 cells harboring FASN expression and EGFR delE746-A750 mutant assessed as increase in late apoptotic cells at 5 uM after 72 hrs by Annexin-V FITC/PI staining-based flow cytometry. Type of data set: functional, cell-based. In general terms: A flow cytometer gives signals particle by particle.
Data set [5] can be described thus: Cytotoxicity against human SAE cells lacking FASN expression assessed as reduction in cell viability after 72 hrs by MTS assay. The format is cell-based. The method, boiled down: as §1
The target of data set [6] is Fatty acid synthase (Homo sapiens) (UniProt P49327). Put plainly: Inhibition of FASN in human PC9 cells harboring FASN expression and EGFR delE746-A750 mutant assessed as disruption of AKT/FASN positive feedback loop by measuring reduction in AKT expression at 5 uM after 48 hrs by Western immunoblot based densitometric assay relative to control. The format is cell-based. The method, boiled down:
as §2
In general terms: Immunoblotting shows a protein as a band on a membrane.

A short description of data set [7]: Selectivity index, ratio of IC50 for human SAE cells lacking FASN expression to IC50 for human NCI-H1650 cells expressing FASN. The method, boiled down: (§3)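 Index is the SAEC IC50 divided by the IC50 in the FASN-expressing NSCLC line. IC50s came from MTS viability after 72 h exposure at 37 °C, 5% CO2, DMSO 0.1% v/v. Absorbance was read at 490 nm after 2 h. The fit was % viability against log concentration, with 4 technical repeats and 3 independent experiments. NSCLC lines were grown in RPMI/10% FBS; SAEC in BEGM.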

Data set [8] in a line: Kinetic solubility of the compound in universal buffer at pH 7.4 measured at 25 degC after 24 hrs by UV/Visible spectroscopic analysis. The conditions noted are these: read-out: Kinetic_solubility. Type of data set: physicochemical.
Data set [9] concerns the target Fatty acid synthase (Homo sapiens) (UniProt P49327). Put plainly: Inhibition of FASN in human NCI-H1703 cells expressing FASN assessed as disruption of AKT/FASN positive feedback loop by measuring decrease in phosphorylated AKT expression at 1 uM after 48 hrs by Western immunoblot based densitometric assay relative to control. The format is cell-based. The method, boiled down:
as §2

The nature of data set [10]: Selectivity index, ratio of IC50 for human SAE cells lacking FASN expression to IC50 for human NCI-H1703 cells expressing FASN. An outline of the steps: as §3
For data set [11], the target named is Fatty acid synthase (Homo sapiens) (UniProt P49327). Put plainly: Inhibition of FASN in human NCI-H1703 cells expressing FASN assessed as disruption of AKT/FASN positive feedback loop by measuring decrease in FASN expression at 1 uM after 48 hrs in presence of exogenous lipid concentrate by Western immunoblot based densitometric assay relative to control. The format is cell-based. The method, boiled down:
(§4)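 PC-9 (2 µM) or H1703 (1 µM) cells were treated with compound, with or without lipid concentrate (1% v/v per figure legend), for 48 h. Cells were lysed in RIPA buffer and lysates run on SDS-PAGE western blots for FASN, AKT, phospho-AKT S473 and GAPDH. Bands were quantified by densitometry and normalised to untreated control.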

Data set [12] concerns NCI-H1703. Put plainly: Induction of apoptosis in human NCI-H1703 cells expressing FASN assessed as increase in late apoptotic cells at 5 uM after 72 hrs by Annexin-V FITC/PI staining-based flow cytometry. The format is functional, cell-based.
Data set [13] can be described thus: Selectivity index, ratio of IC50 for human SAE cells lacking FASN expression to IC50 for human PC9 cells harboring FASN expression and EGFR delE746-A750 mutant. An outline of the steps: as §3
Data set [14] in a line: Ratio of compound kinetic solubility to [1,1'-Biphenyl]-4,4'-diyl bis(3,4,5-trihydroxybenzoate)] kinetic solubility in universal buffer at pH 7.4 measured at 25 degC after 24 hrs by UV/Visible spectroscopic analysis. Type of data set: physicochemical. The settings on record: pH 7.4, 24 h.
The target of data set [15] is Fatty acid synthase (Homo sapiens) (UniProt P49327). The data set can be described thus: Inhibition of FASN in human PC9 cells harboring FASN expression and EGFR delE746-A750 mutant assessed as disruption of AKT/FASN positive feedback loop by measuring ratio of phosphoAKT/AKT expression at 2 uM after 48 hrs in presence of exogenous lipid concentrate by Western immunoblot based densitometric assay relative to control. Type of data set: cell-based. An outline of the steps: as §4

The target is the same in data set [16]. The data set can be described thus: Inhibition of FASN in human PC9 cells harboring FASN expression and EGFR delE746-A750 mutant assessed as disruption of AKT/FASN positive feedback loop by measuring FASN expression at 2 uM after 48 hrs in presence of exogenous lipid concentrate by Western immunoblot based densitometric assay relative to control. The format is cell-based. The method, boiled down: as §4

For data set [17] the target is unchanged. Put plainly: Inhibition of FASN in human NCI-H1703 cells expressing FASN assessed as disruption of AKT/FASN positive feedback loop by measuring decrease in ratio of phosphoAKT/AKT expression at 1 uM after 48 hrs by Western immunoblot based densitometric assay relative to control. Type of data set: cell-based. The method, boiled down:
as §2

Data set [18] shares this target. Put plainly: Inhibition of FASN in human PC9 cells harboring FASN expression and EGFR delE746-A750 mutant assessed as disruption of AKT/FASN positive feedback loop by measuring decrease in FASN expression at 5 uM after 48 hrs by Western immunoblot based densitometric assay relative to control. Type of data set: cell-based. The method, boiled down:
as §2

The test system of data set [19] is PC-9. Put plainly: Antiproliferative activity against human PC9 cells harboring FASN expression and EGFR delE746-A750 mutant assessed as reduction in cell viability after 72 hrs by MTS assay. The conditions noted are these: PC-9, 72 h. Type of data set: functional, cell-based. An outline of the steps:
as §1

The target in data set [20] is Fatty acid synthase (Homo sapiens) (UniProt P49327). The data set can be described thus: Inhibition of FASN in human PC9 cells harboring FASN expression and EGFR delE746-A750 mutant assessed as disruption of AKT/FASN positive feedback loop by measuring reduction in AKT expression at 1 uM after 48 hrs by Western immunoblot based densitometric assay relative to control. Type of data set: cell-based. The method, boiled down:
as §2

pIC50: −log10 of the molar value. ≈ marks a conversion by molar mass, not a printed value. Calls of active or inactive are those of the source. The rule behind the calls is not given here.

By pIC50 is commonly meant −log10 of the IC50, conventionally taken in molar units.

Sequence of Fatty acid synthase (Homo sapiens) (P49327 whole entry, looked up): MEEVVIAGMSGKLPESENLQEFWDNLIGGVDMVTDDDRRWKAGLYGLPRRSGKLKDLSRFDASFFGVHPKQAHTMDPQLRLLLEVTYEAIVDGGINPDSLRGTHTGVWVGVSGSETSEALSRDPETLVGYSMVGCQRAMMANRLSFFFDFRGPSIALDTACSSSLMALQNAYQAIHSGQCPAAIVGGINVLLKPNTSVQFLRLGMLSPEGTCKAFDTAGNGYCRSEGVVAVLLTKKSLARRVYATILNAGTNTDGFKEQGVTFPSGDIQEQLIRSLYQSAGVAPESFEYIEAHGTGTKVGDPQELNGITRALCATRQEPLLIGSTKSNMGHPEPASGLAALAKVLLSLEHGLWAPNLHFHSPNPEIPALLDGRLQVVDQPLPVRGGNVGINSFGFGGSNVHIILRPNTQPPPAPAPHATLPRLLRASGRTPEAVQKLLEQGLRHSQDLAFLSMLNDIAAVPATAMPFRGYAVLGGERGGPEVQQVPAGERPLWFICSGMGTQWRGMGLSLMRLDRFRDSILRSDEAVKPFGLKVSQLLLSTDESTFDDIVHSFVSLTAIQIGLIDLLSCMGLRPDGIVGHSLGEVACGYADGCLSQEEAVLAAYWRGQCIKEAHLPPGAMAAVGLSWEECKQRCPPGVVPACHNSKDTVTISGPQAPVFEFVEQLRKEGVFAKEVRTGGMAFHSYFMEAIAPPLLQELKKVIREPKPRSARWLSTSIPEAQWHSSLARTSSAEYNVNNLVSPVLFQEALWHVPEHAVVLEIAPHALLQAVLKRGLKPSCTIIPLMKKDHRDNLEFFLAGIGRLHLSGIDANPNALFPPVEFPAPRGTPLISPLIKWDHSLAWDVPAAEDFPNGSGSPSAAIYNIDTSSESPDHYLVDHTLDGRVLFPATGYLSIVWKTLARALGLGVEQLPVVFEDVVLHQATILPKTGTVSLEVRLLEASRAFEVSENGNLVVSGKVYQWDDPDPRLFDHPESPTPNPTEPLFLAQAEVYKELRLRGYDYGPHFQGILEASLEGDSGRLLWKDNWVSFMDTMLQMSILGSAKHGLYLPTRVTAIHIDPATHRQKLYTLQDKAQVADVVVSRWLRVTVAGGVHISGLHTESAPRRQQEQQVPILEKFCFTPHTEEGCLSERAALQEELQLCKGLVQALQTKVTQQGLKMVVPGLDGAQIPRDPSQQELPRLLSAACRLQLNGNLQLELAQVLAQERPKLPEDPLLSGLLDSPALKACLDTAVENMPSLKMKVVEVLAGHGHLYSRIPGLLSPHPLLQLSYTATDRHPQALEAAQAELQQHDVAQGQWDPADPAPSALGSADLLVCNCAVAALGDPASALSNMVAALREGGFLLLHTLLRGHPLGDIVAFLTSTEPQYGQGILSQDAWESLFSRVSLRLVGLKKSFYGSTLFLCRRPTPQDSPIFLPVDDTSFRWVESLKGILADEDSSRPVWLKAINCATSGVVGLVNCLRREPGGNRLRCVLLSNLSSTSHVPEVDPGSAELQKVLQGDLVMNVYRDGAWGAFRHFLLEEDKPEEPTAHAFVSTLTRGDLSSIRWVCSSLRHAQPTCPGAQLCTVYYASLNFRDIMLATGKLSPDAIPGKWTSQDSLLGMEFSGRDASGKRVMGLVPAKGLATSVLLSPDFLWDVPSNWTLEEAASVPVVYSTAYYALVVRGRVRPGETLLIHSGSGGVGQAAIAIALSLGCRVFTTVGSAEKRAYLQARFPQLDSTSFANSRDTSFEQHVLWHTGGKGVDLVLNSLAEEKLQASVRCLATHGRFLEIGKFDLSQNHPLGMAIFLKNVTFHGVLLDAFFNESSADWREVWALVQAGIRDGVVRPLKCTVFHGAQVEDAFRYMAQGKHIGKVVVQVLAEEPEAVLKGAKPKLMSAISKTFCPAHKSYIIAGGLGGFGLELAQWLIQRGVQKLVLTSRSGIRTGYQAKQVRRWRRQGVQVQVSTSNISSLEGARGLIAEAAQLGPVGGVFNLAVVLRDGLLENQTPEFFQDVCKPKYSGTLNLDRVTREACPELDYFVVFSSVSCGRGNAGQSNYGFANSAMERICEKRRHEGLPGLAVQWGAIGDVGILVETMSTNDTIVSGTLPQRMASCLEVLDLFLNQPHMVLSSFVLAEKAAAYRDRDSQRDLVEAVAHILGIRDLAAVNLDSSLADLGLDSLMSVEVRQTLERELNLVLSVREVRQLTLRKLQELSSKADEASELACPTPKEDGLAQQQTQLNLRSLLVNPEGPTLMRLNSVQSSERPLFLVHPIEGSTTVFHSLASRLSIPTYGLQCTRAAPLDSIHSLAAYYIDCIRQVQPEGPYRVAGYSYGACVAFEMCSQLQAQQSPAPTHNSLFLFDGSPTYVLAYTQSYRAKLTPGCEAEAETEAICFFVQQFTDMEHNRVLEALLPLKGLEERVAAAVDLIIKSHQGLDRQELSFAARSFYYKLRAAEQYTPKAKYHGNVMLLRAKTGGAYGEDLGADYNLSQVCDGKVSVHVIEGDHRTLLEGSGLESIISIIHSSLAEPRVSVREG

In the case of `O=C(Oc1ccc(/C=C/c2ccc(OC(=O)c3cc(O)c(O)c(O)c3)cc2)cc1)c1cc(O)c(O)c(O)c1`, the values for the pIC50 (in the data set on NCI-H1703 [1]; in data set [5]; with PC-9 [19]) were 6.01, 5.30 and 5.64, respectively. The Ratio is 0.04 in data set [2]; 0.18 in data set [6]; 0.09 in [9]; 0.74 in [11]; 6 to 15 in [14]; 0.57 in data set [15]. Further, the Ratio in data set [16] came out at 0.55; in [17], 0.04; in data set [18], 0.49; in data set [20], 1.04. Further, the inhibition result in the data set on NCI-H1703 [3] is “inactive”. Further, the outcome with PC-9 [4] and in the data set on NCI-H1703 [12] was Active. Also, the “Ratio IC50” value in data set [7] was determined as 2; in data set [10] it was 5.2; in data set [13], 2.2. In addition, the solubility kinetic at 24 h in data set [8] was 2.5 µM (≈ 1.29 µg/mL).
Regarding `O=C(Oc1ccc(/C=C/c2cccc(OC(=O)c3cc(O)c(O)c(O)c3)c2)cc1)c1cc(O)c(O)c(O)c1`, the pIC50 in the data set with NCI-H1703 [1] was 5.89; in [5] it was 5.17; in the data set on PC-9 [19], 5.30. Further, the Ratio in data set [2] is 0.08; in data set [6] it was 0.12; in data set [9], 0.57; in data set [11], 1.64; in data set [14] it was 15; in data set [15] it was 0.87. Also, the Ratio in [16] was found to be 0.62; in [17], 0.16; in [18], 0.65; in [20], 0.58. Further, the inhibition entry in the data set with NCI-H1703 [3] is “inactive”. Moreover, the outcome in the data set with PC-9 [4] and in the data set on NCI-H1703 [12] was Active. Besides, the figures for the “Ratio IC50” value in [7], in data set [10] and in data set [13] were 0.5, 5.3 and 1.4, respectively. The solubility kinetic at 24 h in data set [8] was determined as 6 µM (≈ 3.1 µg/mL).

The values above are taken from ChEMBL document CHEMBL4406830, “Galloyl esters of trans-stilbenes are inhibitors of FASN with anticancer activity on non-small cell lung cancer cells” (Eur J Med Chem, 2019).
